In the library only some 3.3% were active in any assay of this set; here they are far more common.
PglD DTNB – PglD (C. jejuni) enzyme inhibition; purified PglD enzyme, DTNB colorimetric CoA detection; inhibition, % at 12.5 µM; actives 0.098% (n = 360,000); AID 602405; in the data active means inhibition above about 16%, passing the limit was not always enough
DENV2 CPE – DENV2-induced cell death inhibition. DENV2-infected cells, cytopathic effect rescue, plate reader. CPE inhibition, % at 9.99 µM. actives 1.7% (n = 350,000). AID 651640; in the data active means CPE inhibition above about 20%, passing the limit was not always enough; tested in BHK-21 cells
FGF22 binding – shifts melting point of recombinant human FGF22. recombinant FGF22 thermal shift, SYPRO orange fluorescence; percent of sucrose octasulfate shift, DMSO zero. Q9HCT0. actives 1.5% (n = 340,000). AID 651658. activity (Tm shift, normalised), % at 9.99 µM;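 active means mean Tm shift, scaled 0 neutral to 100 positive control, at about 1.3% or above, every replicate too, limit read from the data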
Target sequence (Q9HCT0 whole entry, looked up): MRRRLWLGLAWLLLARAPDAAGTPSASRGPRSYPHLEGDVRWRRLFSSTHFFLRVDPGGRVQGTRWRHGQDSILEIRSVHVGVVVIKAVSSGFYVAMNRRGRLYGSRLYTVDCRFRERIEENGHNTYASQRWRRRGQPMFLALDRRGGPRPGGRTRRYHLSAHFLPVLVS
E-sel inducer – E-selectin induction on HUVECs; P16581; HUVEC E-selectin immunofluorescence imaging; normalized: neutral wells 0, TNF-alpha wells 100; activation, % at 7.58 µM; actives 0.37% (n = 260,000);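 active means mean E-selectin-positive cell signal at least 10% of the positive control, reached in at least 60% of replicates, without over 20% cell loss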
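assay system = HUVEC, human umbilical vein endothelial cells | input = 3,000 HUVEC seeded per well | medium = EGM-2 growth medium on 0.1% gelatin-coated wells | dosing = one compound dose added by pin transfer | signal = immunofluorescence imaging | read-out basis = % PE-positive cells | control set = TNF-alpha, DMSO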
C2C12 statin – protects C2C12 myotubes from simvastatin toxicity; actives 0.78% (n = 330,000); rescue of ATP level, % at 7.49 µM; AID 602340; ATP luminescence, 48 h; scaled: DMSO 0, geranylgeraniol control 100;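 active means mean ATP rescue above about 67%, or every replicate alone reaching that limit, limit read from the data, passing the limit was not always enough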;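 further: myotubes were challenged with 10 µM simvastatin during compound exposure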
XiGFP reactiv – activators of X-chromosome reactivation in mouse fibroblasts | XiGFP mouse fibroblasts, % GFP-positive cells imaging, 3 d; cells co-treated with 5-aza-dC sensitizer; scaled so ellipticine positive control = 100% | activation, % at 7.58 µM | actives 0.055% (n = 360,000) | AID 743238;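 active means mean normalized replicate activation at least 10% and every replicate at or above 10%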
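Schedule: 3 d treatment, 15 min room-temperature fixation; system: 68-5-11 XiGFP fibroblast line; buffer or medium: DMEM plus 5-aza-dC sensitizer; control set: ellipticine 6 µM positive control; compound: one concentration, pinned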
Numbers stand for hits.

For Cc1nnc(SCC(=O)N2CCCC(C(=O)c3ccc(Cl)cc3)C2)o1 (stereo not given) the results were PglD DTNB inactive, DENV2 CPE inactive, FGF22 binding 43, E-sel inducer inactive and XiGFP reactiv inactive.
For CN(C)c1ccc(C=c2c3cc([N+](=O)[O-])ccc3n3c2cc(-c2ccccc2)[n+]3C)cc1 the results were DENV2 CPE inconclusive, FGF22 binding inactive, E-sel inducer 218.0, C2C12 statin inactive and XiGFP reactiv inactive.
For c1ccc2[nH]c(CCCc3nc4ccccc4[nH]3)nc2c1 the results were PglD DTNB inactive, DENV2 CPE inactive, FGF22 binding inactive, C2C12 statin inactive and XiGFP reactiv inactive.
Screening O=C(COC(=O)c1ccc(O)cc1)NCC1CCCO1 (stereo not given) returned DENV2 CPE inactive, FGF22 binding 43.2, E-sel inducer inactive and XiGFP reactiv inactive.
For CCOc1ccc2nc(Cl)sc2c1 the results were DENV2 CPE inactive, FGF22 binding 43 and XiGFP reactiv inactive.
Screening COc1ccc(NC(=O)C2CC(=O)N=C(N)S2)cc1 (stereo not given) returned PglD DTNB inactive, DENV2 CPE inactive, FGF22 binding 43.1, C2C12 statin inactive and XiGFP reactiv inactive.
For COc1cccc(C#Cc2cnc3c(c2)C(=O)N([C@H](C)CO)C[C@H](C)[C@@H](CN(C)C(C)=O)O3)c1 the results were PglD DTNB inactive, DENV2 CPE 24, FGF22 binding inactive, E-sel inducer inactive, C2C12 statin inactive and XiGFP reactiv inactive.
Screening CCSCCNC(=O)c1cc(-n2cnnc2)ccc1Cl returned PglD DTNB inactive and C2C12 statin inactive.
Screening CCOC(=O)NC(=O)CSc1nnc(C2CC2)n1Cc1ccco1 returned DENV2 CPE inactive, FGF22 binding 43.1, E-sel inducer inactive and XiGFP reactiv inactive.
For CCN(CC)C(=O)CSc1nnc([C@H](CCSC)NC(=O)OC(C)(C)C)o1 the results were PglD DTNB inactive and C2C12 statin 143.2.
For O=C(C[C@H]1C[C@@H]2c3cc(NS(=O)(=O)c4ccc(F)cc4)ccc3O[C@@H]2[C@H](CO)O1)NCc1ccccc1F the results were PglD DTNB inactive, DENV2 CPE inactive, E-sel inducer inactive, C2C12 statin inactive and XiGFP reactiv inactive.
For CCNc1nc(NCC)nc(C(=O)OCCO)n1 the results were PglD DTNB inactive, DENV2 CPE 29, FGF22 binding inactive, E-sel inducer inactive, C2C12 statin inactive and XiGFP reactiv inactive.
COc1ccc2c3c(n(C)c2c1)[C@@H](CO)N(C(=O)c1ccccn1)CC31CCN(C)CC1 was read as DENV2 CPE 35, E-sel inducer inactive and XiGFP reactiv inactive.
For CNC[C@@H]1Oc2ncc(-c3ccc(OC)cc3)cc2C(=O)N([C@H](C)CO)C[C@H]1C the results were PglD DTNB inactive, E-sel inducer inactive, C2C12 statin inactive and XiGFP reactiv inactive.
`C[C@H](CO)N1C[C@H](C)[C@@H](CN(C)S(=O)(=O)c2cccs2)Oc2ccc(NC(=O)CCCCCC(=O)Nc3ccccc3N)cc2C1=O` gave PglD DTNB inactive, DENV2 CPE 25, FGF22 binding inactive, C2C12 statin inactive and XiGFP reactiv inactive.
`COc1ccc(NC(=O)Nc2ccc3c(c2)C(=O)N([C@H](C)CO)C[C@H](C)[C@H](CN(C)Cc2ccc(C(=O)O)cc2)OCCCC[C@H](C)O3)cc1` gave PglD DTNB inactive, DENV2 CPE inconclusive, FGF22 binding inactive, E-sel inducer inactive and XiGFP reactiv inactive.

Screening data as filed in PubChem BioAssay.
